{
  "source": "paper PMC12393906",
  "about": "(Molecular Therapy, 2025)",
  "key": {"ERO1α [1]": {"molecular_target": "ERO1α", "details": "read-out: KD (ERO1α); cited from earlier work"}, "[2]": {"test_system": "lysine-specific demethylase 1", "details": "cited from earlier work"}, "Mao-A": {"test_system": "Mao-A", "details": "read-out: IC50 (Mao-A); cited from earlier work"}, "ERO1α [3]": {"test_system": "ERO1α", "details": "read-out: IC50 (ERO1α); cited from earlier work"}, "Recombinant human ERO1α": {"molecular_target": "T1, Recombinant human ERO1α (Homo sapiens, UniProt Q96HE7)", "T1 sequence (Q96HE7 24-468)": "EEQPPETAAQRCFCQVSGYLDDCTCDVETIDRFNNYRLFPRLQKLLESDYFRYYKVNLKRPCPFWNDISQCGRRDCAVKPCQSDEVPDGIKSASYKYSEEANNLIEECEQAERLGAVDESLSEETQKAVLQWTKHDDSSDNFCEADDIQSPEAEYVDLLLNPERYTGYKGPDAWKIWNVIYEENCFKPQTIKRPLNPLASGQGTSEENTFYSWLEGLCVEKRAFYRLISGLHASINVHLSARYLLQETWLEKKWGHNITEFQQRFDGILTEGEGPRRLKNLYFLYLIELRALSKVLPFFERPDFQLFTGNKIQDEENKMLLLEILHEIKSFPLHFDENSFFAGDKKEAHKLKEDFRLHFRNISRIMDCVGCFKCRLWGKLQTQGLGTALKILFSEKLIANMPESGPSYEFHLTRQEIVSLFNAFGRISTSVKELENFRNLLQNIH", "assay": "fluorescence-based ERO1α activity assay", "format": "biochemical", "details": "0.01–1 μM FAD"}, "C57BL/6 mice [4]": {"test_system": "C57BL/6 mice", "assay": "Tail bleeding time and hemoglobin content", "format": "in vivo, mouse", "details": "iv 5 μg/g BW"}, "C57BL/6 mice [5]": {"test_system": "C57BL/6 mice", "assay": "FeCl3-induced carotid arterial thrombosis", "format": "in vivo, mouse", "details": "iv 5 μg/g BW; 7% or 10% FeCl3", "procedure,_shortened": "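Male and female mice, 8–12 weeks, were anaesthetised with ip ketamine/xylazine. A 2 × 2 mm filter disc carrying 1.2 μL of 7 or 10% FeCl3 was placed on the carotid artery for 2 min. Flow was monitored by Doppler flow meter. TTO was the time from disc removal to stable occlusion (no flow for 5 min).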"}},
  "data": [
    {"molecule": "CN(C)c1ccc(/C=C2\\Oc3cc(O)ccc3C2=O)cc1", "note": "[Compound T151742]", "values": [
      {"measurement": "Kd", "setting": "ERO1α [1]", "result": 31.4, "unit": "µM"},
      {"measurement": "binding to lysine-specific demethylase 1", "setting": "[2]", "result": "does not bind"},
      {"measurement": "IC50", "setting": "Mao-A", "result": 1, "unit": "µM"},
      {"measurement": "IC50", "setting": "ERO1α [3]", "result": 8.7, "unit": "µM"}
    ]},
    {"molecule": "Cc1cc2nc3c(=O)[nH]c(=O)nc-3n(C[C@H](O)[C@H](O)[C@H](O)COP(=O)(O)OP(=O)(O)OC[C@H]3O[C@@H](n4cnc5c(N)ncnc54)[C@H](O)[C@@H]3O)c2cc1C", "note": "[FAD, flavin adenine dinucleotide]", "values": [
      {"measurement": "effect of exogenous FAD on ERO1α activity", "setting": "Recombinant human ERO1α", "result": "significantly increased ERO1α activity"}
    ]},
    {"molecule": "eptifibatide", "values": [
      {"measurement": "tail bleeding times and blood loss", "setting": "C57BL/6 mice [4]", "result": "markedly increased both"},
      {"measurement": "time to occlusion (TTO)", "setting": "C57BL/6 mice [5]", "result": "significantly prolonged TTO irrespective of the FeCl3 concentration"}
    ]}
  ]
}
